Compound activity (PubChem BioAssay)
Sampled rows, rich in hits. Any-hit rate of the full collection: about 4.6%.
ALR inh – human ALR oxidase inhibition via reduced H2O2; P55789; purified ALR, DTT oxidation, H2O2 HRP-luminol luminescence; inhibition, % (concentration not given with the values); 3.8% of 290,000 active;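 active = mean replicate inhibition above about 79%, with every replicate also reaching it, limit read from the data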
Target sequence (P55789 whole entry, looked up): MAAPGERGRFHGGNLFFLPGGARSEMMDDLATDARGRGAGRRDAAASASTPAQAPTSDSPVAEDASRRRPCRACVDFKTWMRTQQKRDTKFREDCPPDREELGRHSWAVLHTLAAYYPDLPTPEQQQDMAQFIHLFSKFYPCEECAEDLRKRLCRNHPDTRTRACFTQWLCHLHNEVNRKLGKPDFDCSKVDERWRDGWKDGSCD
Rtt109 HAT inh – inhibitors of Candida albicans Rtt109/Vps75 histone acetyltransferase. Q5AAJ8. purified Rtt109/Vps75, ThioGlo CoA-SH fluorescence, 4 h. inhibition, % at 34.9 µM. 0.16% of 330,000 active;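 active = inhibition of at least 50% in every replicate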
PfM18AAP inh – PfM18AAP enzyme inhibition. AID 1822. inhibition, % at 7.35 µM. 1.2% of 290,000 active. recombinant PfM18AAP, H-Glu-NHMec fluorogenic cleavage;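 active = inhibition above the campaign mean inhibition over all tested compounds plus 3 SD, cut at about 28% in these data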;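 also: 0% = plate median of test compound wells and 100% = 2 mM ZnCl2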
UCH37 inh – inhibitors of human deubiquitinating enzyme UCH37; Q9Y5K5; purified proteasome/UCH37, Ub-AMC cleavage fluorescence; inhibition, % (concentration not given with the values); 0.33% of 330,000 active; AID 588478;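 active = mean inhibition over replicate wells above about 20%, limit read from the data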;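 also: 0% = compound-free wells with enzyme and 100% = wells lacking proteasome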
Target sequence (Q9Y5K5 whole entry, looked up): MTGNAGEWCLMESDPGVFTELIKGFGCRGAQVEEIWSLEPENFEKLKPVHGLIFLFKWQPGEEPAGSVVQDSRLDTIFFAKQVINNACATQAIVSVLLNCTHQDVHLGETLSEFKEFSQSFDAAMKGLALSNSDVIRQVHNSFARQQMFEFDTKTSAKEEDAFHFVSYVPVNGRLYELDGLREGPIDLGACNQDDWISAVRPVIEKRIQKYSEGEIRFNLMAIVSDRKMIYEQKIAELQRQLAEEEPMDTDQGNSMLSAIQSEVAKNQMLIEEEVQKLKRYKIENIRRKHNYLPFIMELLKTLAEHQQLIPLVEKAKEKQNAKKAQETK
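Schedule: 30 min plus 25 min, room temperature / Material: human UCH37 within purified proteasomes / Technique: AMC fluorescence intensity at 355/460 nm / Buffer or medium: pH 7.4 Tris-HCl (50 mM) with ovalbumin, ATP-MgCl2, DTT / Controls: wells without proteasome as full block, compound-free enzyme plus substrate as uninhibited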
HDAC3 inhib – inhibitors of human histone deacetylase 3; 0.15% of 320,000 active; recombinant HDAC3, fluorogenic peptide/trypsin coupled, fluorescence; inhibition, % at 8.3 µM; in the data active = inhibition above about 26%, passing the limit was not always enough
FAS-TE inh – FAS thioesterase (human) inhibition; inhibition, % at 15 µM; 0.67% of 360,000 active; P49327; AID 602261; recombinant FAS-TE, OMFH fluorogenic substrate, fluorescence endpoint;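 active = compounds whose normalised, plate-corrected inhibition of enzyme fluorescence in the single-dose primary screen is 50% or more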;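 also: 0% = DMSO with enzyme and 100% = substrate without enzyme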
An asterisk follows results filed as active; i = inactive; ? = inconclusive; . = no result given.

SMILES	ALR inh	Rtt109 HAT inh	PfM18AAP inh	UCH37 inh	HDAC3 inhib	FAS-TE inh
CCCc1cc(C(N)=O)c(NC(=O)c2ccoc2C)s1	98*	0	3	-5	7	4
O=C(CSc1nc2ccccc2s1)NC1CCCC1	99*	0	7	3	4	-8
S=C(c1ccccc1)N1CCN(c2ccccc2)CC1	.	-2	.	2	.	13
c1ccc(N2N=C(c3cccs3)CC2c2ccco2)cc1 (centres undefined)	97*	-114	5	i	-3	18
Nc1nnnn1N=Cc1ccccc1OCc1ccc(Cl)cc1Cl	.	.	.	1	.	.
O=C(CCN1CCN(c2ccccc2)CC1)NNC(=O)Cc1ccc(Br)cc1	.	-1	.	6	.	-4
COc1ccc(C2CC2C(C)=NOC(=O)c2ccc(F)cc2)cc1 (centres undefined)	.	.	.	5	.	.
C(=NNc1nc(-c2ccccc2)cc(-c2ccccc2)n1)c1cccnc1	.	.	.	-1	.	.
CC(=O)c1ccc(-c2ccc(C(=O)NC3CC(C)(C)NC(C)(C)C3)o2)cc1	98*	6	.	i	-127	-5
CCOC(=O)c1ccc(N2C(=O)CC(SCC(=O)Nc3ccc(S(N)(=O)=O)cc3)C2=O)cc1 (centres undefined)	99*	.	-4	8	4	-10
N=c1sccn1CC(=O)Nc1ccc(S(N)(=O)=O)cc1	.	-13	0	4	.	-7
O=C(NN=Cc1cccnc1)c1cc(Br)ccc1O	.	.	.	6	.	.
O=C(c1cccc(C(F)(F)F)c1)C1CCCN(C(=O)c2cc(C3CC3)[nH]n2)C1 (centres undefined)	86*	5	2	-2	5	-5
COc1cc(C(=O)NC(=S)Nc2ccc([N+](=O)[O-])cc2)cc(OC)c1OC	0	22	3	4	6	-9
CC(C)(C)c1ccc(OCCC(=O)Nc2cccc(S(=O)(=O)NC3=NCCCCC3)c2)cc1	.	-2	.	4	.	23
Cc1ccc(C=NNC(=O)Cc2cccn2C)o1	.	.	.	4	.	.
O=C(Nc1cccc(-c2nc3cccnc3s2)c1)c1cccnc1Cl	-2	60*	-4	-1	-8	-4
O=C(c1cccs1)N1CCN(c2ccccc2)CC1	98*	-7	-1	6	-1	-5
O=C(Nc1ccc(Oc2cccnc2)cc1)C1CCN(Cc2cc(Cl)ccc2O)CC1	-1	59*	7	3	6	-2
COc1ccc(OCc2cc(C(=O)NC3CCOCC3)no2)c2ccccc12	-19	0	2	24*	3	6
Cc1nnc2sc(SCc3ccccc3)nn2c1=O	20	.	-3	6	-2	.
CC(Oc1cccc2cccnc12)C(=O)NN=Cc1ccc2c(c1)OCO2 (centres undefined)	.	.	.	6	.	.
COc1cc(-c2csc(C)n2)ccc1O	96*	10	5	5	-4	-8
CC(CC(=O)Nc1ccc(C)c(Cl)c1)=NNC(=O)c1ccncc1	.	.	.	-3	.	.
O=C(CC1Sc2ncnn2C1=O)Nc1ccc(Br)cc1 (centres undefined)	54	14	37*	3	8	-3
SMILES	ALR inh	Rtt109 HAT inh	PfM18AAP inh	UCH37 inh	HDAC3 inhib	FAS-TE inh
COC(=O)CC=N/N=C1/NC(=O)/C(=C/C(=O)O)S1	.	.	.	5	.	.
CC(C)(C)n1cnc2cc(NCc3ccccc3O)ccc21	99*	-7	1	-1	8	-4
C=CCn1c(C)csc1=Nc1ccccc1C	99*	-6	10	3	-1	10
CCc1nc(SCC(=O)c2cccc([N+](=O)[O-])c2)n[nH]1	28	-5	-8	5	1	-4
Cc1ccc(Nc2c(-c3ccccc3O)nc3cnccn23)cc1	99*	-4	4	-2	0	0
COc1cccc(CNc2ccc(F)c([N+](=O)[O-])c2)c1O	98*	9	7	1	4	11
COc1ccc(N2CCN(c3n[nH]c(N)n3)CC2)cc1	98*	-15	10	3	10	-5
O=C(O)CCC(=NNC(=O)CNC(=O)c1ccc(F)cc1)c1ccccc1	.	.	.	5	.	.
CC(C)C1=CC(=Nc2ccc(S(N)(=O)=O)cc2)C=C(C(C)C)C1=O	99*	18	10	-2	9	13
Cc1cc(C)n2nc(SCC(=O)Nc3ccc(O)cc3)nc2n1	99*	-9	4	1	3	-7
CCOC(=O)C1=C(C)N=c2s/c(=C/c3ccc(OCC(=O)O)cc3)c(=O)n2C1c1cc(OC)c(OC)c(OC)c1 (centres undefined)	12	68*	19	.	8	0
Cn1nc(-c2ccccc2)nc1-c1ccccc1	9	4	.	2	-6	-8
Cc1ccccc1NC(=O)C(NC1CCCCC1)C(C)C (centres undefined)	99*	-7	-2	1	1	-2
CC(OC(=O)c1ccc(S(=O)(=O)N(C)c2ccccc2)cc1)C(=O)NCCC1=CCCCC1 (centres undefined)	.	4	2	10	3	17
COc1cccc(NC(=S)NNC(=O)CCn2cc([N+](=O)[O-])cn2)c1	83*	3	20	-1	8	0
COCCCNC(=S)N1CCN(C)CC1	-2	-3	-14	2	-3	-10
COc1ccc2[nH]c(C(=O)O)c(NS(=O)(=O)c3ccc(Cl)s3)c2c1	99*	4	-2	7	-9	-5
CCCN1CCC(=O)N([C@H](CSc2ccc(OC)cc2)c2ccccc2)CC1	98*	-2	.	0	-3	-6
CCOC(=O)c1c(C)[nH]c(N=Nc2ccccc2)c1C	87*	-3	3	0	?	19
COc1cc(CO)cc(-c2cc(CO)cc(OC)c2OC)c1OC	-1	4	-4	26*	1	-6
Nc1cc([N+](=O)[O-])ccc1O	99*	5	24	14	9	-2
CC(/C=C1\SC(=S)N(CC(=O)O)C1=O)=C\c1ccccc1	11	16	-2	9	.	3
CC(C)Cn1nc(NS(=O)(=O)c2cccc3nonc23)c2cc3ccccc3nc21	97*	3	3	9	-1	4
Cc1ccc2[nH]c(-c3cccc(N)c3)cc2c1	98*	6	-3	-72	-42	5
Cc1ccc(NC(NC(=O)c2ccccn2)C(Cl)(Cl)Cl)cc1 (centres undefined)	99*	4	2	1	4	-1
SMILES	ALR inh	Rtt109 HAT inh	PfM18AAP inh	UCH37 inh	HDAC3 inhib	FAS-TE inh
Nc1nonc1-n1nnc(C(=O)NN=Cc2ccccc2Cl)c1-c1ccc2c(c1)OCO2	.	.	.	-16	.	.
COc1ccc2c(c1OC)C(=O)N(c1ccc(F)cc1)C2	-2	10	-4	4	6	1
N#Cc1cccc(NC(=O)CSc2sc3c(O)cc(=O)[nH]c3c2C#N)c1	99*	-6	13	8	7	1
O=C(O)c1ccc(N=c2oc3cc(O)ccc3cc2C(=O)NCc2ccccc2)cc1	90*	-207	3	-30	-7	-5
O=C(NN=Cc1ccccc1Br)c1cccc(S(=O)(=O)N2CCOCC2)c1	.	.	.	8	.	.
CCc1cc(C(=O)OCC(=O)NCCc2ccccc2)sc1C	.	.	.	.	.	4
